DENV2 CPE rescue – DENV2-induced cell death inhibition; DENV2-infected cells, cytopathic effect rescue, plate reader; CPE inhibition, % at 9.99 µM; AID 651640; 1.7% of 350,000 active; in the data active = CPE inhibition above about 20%, passing the limit was not always enough; inconclusive = no clear call, values can overlap the other calls; tested in BHK-21 cells;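 also: 0% = median of neutral control wells and 100% = median of positive control wells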
MLL AF4-AF9 inh – blocks AF4 peptide binding to human AF9. P42568. AlphaScreen, biotin-AF4 peptide binding to FLAG-AF9. inhibition, % at 10 µM. 0.47% of 350,000 active;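 active = every replicate reaching a set inhibition limit, whatever the replicate mean, cut at about 25% in these data; inconclusive = mean inhibition reaches that limit but some replicates miss it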;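 also: 0% = plate neutral control median and 100% = total signal loss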
Target sequence (P42568 whole entry, looked up): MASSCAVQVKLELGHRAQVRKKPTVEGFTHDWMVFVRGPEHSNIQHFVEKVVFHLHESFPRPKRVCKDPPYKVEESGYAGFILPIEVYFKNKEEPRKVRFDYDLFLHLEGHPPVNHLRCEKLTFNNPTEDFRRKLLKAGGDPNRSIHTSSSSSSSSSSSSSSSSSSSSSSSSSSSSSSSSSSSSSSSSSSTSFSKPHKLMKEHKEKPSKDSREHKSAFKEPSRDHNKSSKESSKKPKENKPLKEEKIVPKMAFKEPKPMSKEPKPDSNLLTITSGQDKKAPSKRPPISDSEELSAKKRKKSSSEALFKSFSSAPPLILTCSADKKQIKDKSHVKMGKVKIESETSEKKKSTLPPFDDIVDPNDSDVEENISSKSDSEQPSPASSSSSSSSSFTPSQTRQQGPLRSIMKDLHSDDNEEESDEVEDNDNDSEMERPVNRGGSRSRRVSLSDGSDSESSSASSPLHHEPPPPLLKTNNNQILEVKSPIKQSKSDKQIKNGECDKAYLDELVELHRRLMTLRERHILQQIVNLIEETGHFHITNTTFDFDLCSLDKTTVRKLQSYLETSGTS
PfHsp90 set2 – growth inhibition of yeast expressing Plasmodium Hsp90 | S. cerevisiae expressing PfHsp90, BacTiter-Glo ATP, 48 h; yeast lacking PDR1 and PDR3 efflux regulators | inhibition, % at 9.4 µM | 0.32% of 310,000 active;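 active = every replicate shows inhibition above about 80%, whatever the replicate mean, limit read from the data; inconclusive = mean inhibition reaches the set limit but some replicate falls short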;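 also: 0% = DMSO neutral controls and 100% = 20 µM radicicol positive controls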
S100A4 MyoIIA – inhibitors of human S100A4 binding to myosin IIA peptide | P26447 | S100A4/TAMRA-MyoIIA peptide fluorescence polarization | inhibition, % at 10.7 µM | 0.14% of 360,000 active | AID 652163;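 active = mean inhibition of at least 70% across replicates, with every replicate also reaching that level; inconclusive = mean inhibition reaches 70% but some replicates fall short; inactive = mean inhibition below 70%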
Target sequence (P26447 whole entry, looked up): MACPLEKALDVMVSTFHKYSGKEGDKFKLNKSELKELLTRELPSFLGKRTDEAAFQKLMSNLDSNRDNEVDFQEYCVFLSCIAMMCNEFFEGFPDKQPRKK
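Test system: S100A4 monomer protein. Medium: HEPES buffer with Ca2+, pH 7.2. Reagent: fluorescent myosin IIA peptide, 5 nM. Compound dosing: single-point compound testing. Timing: 5 min between mix addition and reading. Benchmarks: DMSO neutral and TFP positive wells.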
Cneo AK release – Cryptococcus neoformans lysis via adenylate kinase release. C. neoformans lysis, adenylate kinase release luminescence, 4 h; normalised: neutral wells 0, clomiphene wells 100. 0.2% of 360,000 active. lysis activity, % at 15 µM;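 active = mean lysis activity across replicates of at least 80%, whatever share of replicates individually reach that level; inactive = mean lysis activity below 80%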
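Test system: log-phase Cryptococcus neoformans yeast cells; Quantity: yeast cell density of 5 × 10^6 cells/mL; Buffer or medium: YPD; Doses: single compound concentration per well; Timing: 4 h at 37 °C static, read 1 h later; Measured by: AK luminescence; Read-out basis: lysis from increased AK signal; Control set: Clomiphene as positive control.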
Ecoli rRNA inh – inhibitors of bacterial rRNA selective over humanized ribosomes; 1.6% of 350,000 active; GFP signal change (wild-type ribosome), % (test concentration not listed); E. coli WT GFP vs humanized-ribosome RFP mutants, fluorescence, 24 h; stronger effect = lower value; DMSO median 0, no signal -100;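 active = significant combined selectivity score with lowered wild-type GFP, culture density cut under 30%, mutant RFP and density less affected; inactive = any of these conditions unmet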
* marks the source's active call; other numbers are inactive results; ? = inconclusive; · = not tested or not shown. In the library only some 3.2% were active in any assay of this set; here they are far more common.

SMILES | DENV2 CPE rescue | MLL AF4-AF9 inh | PfHsp90 set2 | S100A4 MyoIIA | Cneo AK release | Ecoli rRNA inh
COc1ccccc1Nc1nc(N)nc(-c2oc3ccccc3c2C)n1 | · | · | -12.0 | · | 0.1 | ·
CN1C(=O)NC(c2ccccc2[N+](=O)[O-])C2=C1CCCC2=O (configuration not stated) | ? | -3.1 | 4.2 | 117.4* | 0.3 | -2.9
COc1ccccc1NC(=O)N1C[C@@H]2[C@H](c3ccccc31)[C@@H](CO)N2C(C)=O | 43.9* | 3.1 | · | -1.0 | 42.2 | 5.5
C[C@H](CO)N1C[C@H](C)[C@H](CN(C)Cc2ccc(C(F)(F)F)cc2)Oc2c(NC(=O)c3ccncc3)cccc2C1=O | 2.9 | -1.9 | · | 8.4 | -4.0 | -2.3
CC[C@H](C)Cc1cn([C@@H](CCCN=C(N)N)C(=O)NCCCCCCCCCCC(=O)N2CCNCC2)nn1 | -13.0 | -28.5 | 0.4 | 4.9 | 20.0 | -37.1*
Cc1ccc(C(=O)OCC(=O)Nc2ccccc2C(F)(F)F)cc1S(=O)(=O)N1CCCCC1 | 101.1* | 7.9 | -14.7 | -4.0 | 0.1 | -2.1
O=C(/C=C1\NC2(CCCC2)Cc2ccccc21)C(=O)N/N=C/c1ccc(O)c(O)c1 | -3.6 | 3.9 | -3.8 | -3.7 | · | -21.3*
CC1=C/C(=N\OS(=O)(=O)c2ccccc2)C(C(C)C)=CC1=O | · | · | 103.7* | · | · | ·
CC(C)CC#Cc1ccc2c(c1)O[C@@H](CN(C)C(=O)c1ccccc1F)[C@H](C)CN([C@@H](C)CO)S2(=O)=O | 39.4* | 0.7 | · | -7.5 | 4.5 | -4.4
C[C@@H]1CN([C@H](C)CO)C(=O)c2cc(NC(=O)CCC(F)(F)F)ccc2O[C@@H]1CN(C)Cc1ccc(Oc2ccccc2)cc1 | -1.9 | 5.1 | · | 12.0 | 3.1 | -1.9
CC=Cc1ccc2n(c1=O)C[C@@H]1[C@@H](CO)[C@H](C(=O)N3CCC(Cc4ccccc4)CC3)N(CCC)[C@H]21 (mixture of isomers) | 17.3 | 3.1 | · | -2.5 | · | -4.6
COc1ccccc1NC(=O)N1CCCCN2[C@H](CO)[C@@H](c3ccc(C#CC4CCCC4)cc3)[C@@H]2C1 | 36.1* | -4.4 | · | -2.1 | 14.7 | 3.9
CCCCNC(=S)NCC(c1ccccc1)c1c[nH]c2ccccc12 (configuration not stated) | 4.1 | 1.0 | -2.1 | 34.7 | -1.6 | -49.1*
c1coc(-c2nc3ccccc3nc2-c2ccco2)c1 | 0.9 | 8.2 | -11.3 | 6.2 | -4.0 | -28.1*
C[C@H](CO)N1C[C@H](C)[C@@H](CN(C)C(=O)Nc2cccc3ccccc23)OCCCC[C@H](C)Oc2ccc(NS(=O)(=O)c3ccc(Cl)cc3)cc2C1=O | -1.7 | 0.2 | · | -27.2 | 0.2 | 4.8
Cc1noc(C)c1NC(=O)N(C)C[C@@H]1Oc2ncc(C3=CCCC3)cc2C(=O)N([C@H](C)CO)C[C@@H]1C | 7.2 | -7.9 | · | 8.6 | -0.7 | 4.7
COCC(=O)N1CCCCN2[C@@H](CO)[C@H](c3ccc(C#Cc4ccccc4)cc3)[C@@H]2C1 | 12.1 | 0.9 | · | 19.8 | 0.8 | 0.5
CCC(=O)Nc1ccc2c(c1)C(=O)N(C)[C@@H]1CC[C@H](CC(=O)NC3Cc4ccccc4C3)O[C@H]1CO2 | ? | -5.1 | · | -0.6 | 6.9 | 0.7
O=C1C=C(N2CCOCC2)c2cccc3cccc1c23 | 6.7 | 8.5 | · | 83.2* | -0.5 | -16.1
Cc1ccccc1-c1nc2c(s1)CCc1onc(-c3ccc(Cl)cc3)c1-2 | 104.6* | 2.1 | 2.2 | -0.8 | 4.0 | 9.7
Oc1cc2c(cc1O)C1c3ccc(O)c(O)c3OCC1(O)C2 (configuration not stated) | 10.8 | 40.0* | -1.4 | -2.2 | -0.3 | -18.4
Cc1ccc(-c2n[nH]c3c2CCC3)cc1 | · | · | -4.9 | · | 4.7 | ·
CN1CCN(C(=O)c2cc3c(c(-c4cccc(-c5ccccc5F)c4)n2)[C@H](CCO)N([S@@](=O)C(C)(C)C)C3)CC1 | 1.7 | -2.1 | · | -30.2 | 20.0 | -0.8
CCCCCCCCCCOC(=O)Cn1c(COc2cccc(C)c2)[n+](C)c2ccccc21 | -7.4 | 13.2 | 105.4* | 0.9 | -0.6 | -48.1
COc1ccc(-c2ccc([C@H]3[C@H](CO)N4CCCCN(C(=O)NC(C)C)C[C@@H]34)cc2)cc1 | 40.2* | 0.2 | · | -5.1 | 0.5 | -1.9
SMILES | DENV2 CPE rescue | MLL AF4-AF9 inh | PfHsp90 set2 | S100A4 MyoIIA | Cneo AK release | Ecoli rRNA inh
CC1=C/C(=N\OS(=O)(=O)c2ccccc2)C(C)=CC1=O | · | · | 104.7* | 4.7 | -3.7 | 4.6
COc1cccc(NCc2cc3c(C(C)(C)C)nn(-c4ccccc4)c3[nH]c2=O)c1 | · | · | 44.0 | · | -0.9 | ·
O=C(NN1C(=O)C2C3C=CC(C4CC34)C2C1=O)c1cccc(Br)c1 (configuration not stated) | 0.8 | 0.4 | 15.7 | -18.5 | · | -25.2*
C[C@@H]1CN(C)C(=O)c2cc(N)ccc2O[C@@H]1CN(C)C | · | · | · | · | · | -6.2
COc1cc(C)nc(N2CCC(C(=O)NCC3CCCO3)CC2)n1 (configuration not stated) | 43.6* | 7.5 | · | -5.9 | 1.3 | 6.9
COc1ccc(Cl)cc1C(=O)OCC(=O)c1ccc[nH]1 | 18.5 | -0.9 | -10.0 | 0.4 | 3.3 | -16.5*
COc1cccc(NC(=O)COC(=O)c2sccc2C)c1 | -1.2 | -4.9 | 2.0 | -2.4 | 4.3 | -20.9*
COc1ccccc1CNC(=O)CCCc1cn(C)c2ccccc12 | -6.5 | 0.7 | -24.2 | -1.0 | -3.5 | -25.2
COc1ccc(S(=O)(=O)Nc2cccc3c2O[C@@H](CN(C)S(=O)(=O)c2c(C)noc2C)[C@H](C)CN([C@@H](C)CO)C3=O)cc1 | ? | -3.7 | · | 127.2* | 0.0 | 2.1
Cc1cccc(C)c1NC(=O)C1(C)CSCC(=O)N1Cc1cccc(F)c1 (configuration not stated) | -0.9 | 0.1 | · | 10.9 | · | -0.3
C[C@@H]1CN([C@@H](C)CO)C(=O)Cc2cc(NC(=O)C3CCCCC3)ccc2O[C@@H]1CN(C)C | 6.8 | -1.3 | · | 6.7 | 1.3 | 6.1
O=C(C[C@H]1CC[C@H]2[C@@H](COC[C@@H](O)CN2CC2CCCCC2)O1)NCC1CC1 | 27.2* | -4.7 | · | 1.2 | 57.2 | -8.9
O=C(c1cccnc1)N1CC2(C1)[C@@H](c1ccccc1)[C@@H](CO)N2C(=O)C1CCC1 | -1.9 | -1.6 | · | 4.4 | · | 1.6
NS(=O)(=O)Oc1ccccc1 | 52.1* | 0.6 | -6.3 | -9.6 | -0.5 | 26.0
C[C@H](CO)N1C[C@H](C)[C@H](CN(C)S(=O)(=O)c2ccc(Cl)cc2)OCCCC[C@H](C)Oc2ccc(NC(=O)Nc3ccc(C(F)(F)F)cc3)cc2C1=O | 4.6 | · | · | · | -0.4 | -3.6
CCS(=O)(=O)Nc1ccc2c(c1)C(=O)N(C)[C@H]1CC[C@H](CC(=O)NC3CCCCC3)O[C@H]1CO2 | 11.6 | 0.7 | · | 3.2 | 46.4 | 0.2
CO[C@@H]1CN(C)C(=O)c2ccc(NC(C)=O)cc2OC[C@@H](C)N(Cc2cccnc2)C[C@H]1C | -0.3 | -9.9 | · | 3.4 | · | 0.4
Cc1ccccc1-c1ccc(C2[C@@H]3CN(S(=O)(=O)c4ccccc4C)C[C@H]2N3)cc1 (some centres not stated) | 1.6 | -4.8 | · | -24.5 | · | -40.9
